Data taken from ChEMBL document CHEMBL4368918, “Structure-Based Design of Inhibitors Selective for Human Proteasome β2c or β2i Subunits” (J Med Chem, 2019).
pIC50: −log10 of the molar value.

What was measured:
[1] = target: T1, Proteasome subunit beta type-10 (Homo sapiens, UniProt P40306); experiment: Inhibition of 20S immunoproteasome beta 2 (unknown origin) by cell based ABPP assay
T1 sequence (P40306 whole entry): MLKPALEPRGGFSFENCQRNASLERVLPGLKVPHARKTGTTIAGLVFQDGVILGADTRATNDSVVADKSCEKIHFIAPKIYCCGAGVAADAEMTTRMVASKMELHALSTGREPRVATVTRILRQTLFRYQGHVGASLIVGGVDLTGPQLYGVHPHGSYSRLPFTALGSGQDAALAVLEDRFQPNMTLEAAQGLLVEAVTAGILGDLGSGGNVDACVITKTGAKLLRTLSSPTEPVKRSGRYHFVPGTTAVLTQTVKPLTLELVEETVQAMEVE
In short: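 Living RPMI-8226 cells, (5–8) ×10^5 cells/mL, exposed to inhibitor 1 h at 37 °C, washed, lysed in digitonin buffer 1 h on ice; residual activity labelled with cocktail ABPs, SDS-PAGE in-gel fluorescence, bands divided by mock, Coomassie staining to correct loading. IC50 from mean of three independent experiments.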

Homo sapiens [2] = species on record: Homo sapiens; experiment: Selectivity ratio of IC50 for 20S immunoproteasome beta 2 (unknown origin) to IC50 for 20S constitutive proteasome beta 2 trypsin-like activity (unknown origin)
[3] = target: T1, Proteasome subunit beta type-10; experiment: Inhibition of 20S immunoproteasome beta 2 in human Raji cell lysates after 1 hr by competitive ABPP assay; format: subcellular, Lysate
[4] = target: T2, Proteasome Macropain subunit MB1 (Homo sapiens, UniProt P28074); experiment: Inhibition of 20S constitutive proteasome beta 5 chymotrypsin-like activity in human RPMI8226 cell lysates after 1 hr by coomassie brilliant blue staining-based fluorescence assay; format: subcellular, Lysate
T2 sequence (P28074 whole entry): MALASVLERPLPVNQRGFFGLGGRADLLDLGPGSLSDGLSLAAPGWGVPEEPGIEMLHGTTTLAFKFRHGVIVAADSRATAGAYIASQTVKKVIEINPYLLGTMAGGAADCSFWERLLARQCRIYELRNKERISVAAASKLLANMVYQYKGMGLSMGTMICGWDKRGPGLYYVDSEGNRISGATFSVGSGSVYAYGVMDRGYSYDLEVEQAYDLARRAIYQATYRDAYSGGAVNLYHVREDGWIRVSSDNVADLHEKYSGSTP
In short: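 Cells at (5–8)×10⁵ cells/mL were exposed to inhibitor for 1 h at 37 °C, washed in PBS and lysed on ice for 1 h in digitonin/ATP buffer. Residual activity was read by cocktail-ABP labeling, SDS-PAGE and fluorescence densitometry relative to mock, with Coomassie staining correcting for loading. IC50 came from three independent experiments.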

[5] = target: T2, Proteasome Macropain subunit MB1; experiment: Inhibition of 20S constitutive proteasome beta 5 chymotrypsin-like activity in human Raji cell lysates after 1 hr by competitive ABPP assay; format: subcellular, Lysate
[6] = target: T3, Proteasome subunit beta type-8 (Homo sapiens, UniProt P28062); experiment: Inhibition of 20S immunoproteasome beta 5 in human Raji cell lysates after 1 hr by competitive ABPP assay; format: subcellular, Lysate
T3 sequence (P28062 whole entry): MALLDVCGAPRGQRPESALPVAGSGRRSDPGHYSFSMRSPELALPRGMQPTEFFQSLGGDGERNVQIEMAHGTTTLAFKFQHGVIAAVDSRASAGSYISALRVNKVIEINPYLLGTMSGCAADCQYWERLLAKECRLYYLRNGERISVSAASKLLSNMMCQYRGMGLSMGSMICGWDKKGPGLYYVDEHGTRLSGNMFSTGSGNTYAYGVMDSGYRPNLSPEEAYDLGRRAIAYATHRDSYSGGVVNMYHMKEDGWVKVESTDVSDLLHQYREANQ

[7] = target: T4, Proteasome subunit beta type-6 (Homo sapiens, UniProt P28072); experiment: Inhibition of 20S constitutive proteasome beta 1 caspase-like activity in human Raji cell lysates after 1 hr by competitive ABPP assay; format: subcellular, Lysate
T4 sequence (P28072 whole entry): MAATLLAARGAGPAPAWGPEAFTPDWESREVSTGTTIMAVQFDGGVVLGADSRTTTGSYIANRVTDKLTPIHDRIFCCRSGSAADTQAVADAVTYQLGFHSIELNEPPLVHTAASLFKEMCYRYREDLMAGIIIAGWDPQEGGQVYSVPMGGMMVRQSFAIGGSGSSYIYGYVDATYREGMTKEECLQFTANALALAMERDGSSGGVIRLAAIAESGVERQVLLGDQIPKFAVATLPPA
In short: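 Raji cells were sonicated in 3 volumes of Tris pH 7.5 lysis buffer containing DTT, MgCl₂, sucrose, 2 mM ATP and 0.05% digitonin. Lysate (5 μg protein, in buffer with 2 mM ATP and glycerol) was preincubated with inhibitor for 1 h at 37 °C, then with a cocktail of three fluorescent ABPs for 1 h. In-gel fluorescence densitometry was normalized to mock. IC50 came from the mean of three experiments.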

[8] = target: T5, Proteasome subunit beta type-9 (Homo sapiens, UniProt P28065); experiment: Inhibition of 20S immunoproteasome beta 1 in human Raji cell lysates after 1 hr by competitive ABPP assay; format: subcellular, Lysate
T5 sequence (P28065 whole entry): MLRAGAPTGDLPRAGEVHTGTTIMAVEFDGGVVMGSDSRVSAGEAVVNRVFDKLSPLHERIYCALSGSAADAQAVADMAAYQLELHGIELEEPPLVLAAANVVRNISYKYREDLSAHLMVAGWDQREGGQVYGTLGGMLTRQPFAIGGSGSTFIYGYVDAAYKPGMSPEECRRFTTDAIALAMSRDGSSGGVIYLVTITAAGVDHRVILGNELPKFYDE
In short: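 Raji cells were sonicated in 3 volumes of Tris pH 7.5 lysis buffer containing DTT, MgCl₂, sucrose, 2 mM ATP and 0.05% digitonin. Lysate (5 μg protein, in buffer with 2 mM ATP and glycerol) was preincubated with inhibitor for 1 h at 37 °C, then with a cocktail of three fluorescent ABPs for 1 h. […] In-gel fluorescence densitometry was normalized to mock. IC50 came from the mean of three experiments.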

Homo sapiens [9] = species on record: Homo sapiens; experiment: Selectivity ratio of IC50 for 20S immunoproteasome beta 2 in human Raji cell lysates to IC50 for 20S constitutive proteasome beta 2 trypsin-like activity in human Raji cells; format: cell-based
Homo sapiens [10] = species on record: Homo sapiens; experiment: Selectivity ratio of IC50 for 20S immunoproteasome beta 1 in human Raji cell lysates to IC50 for 20S constitutive proteasome beta 2 trypsin-like activity in human Raji cells; format: cell-based
Homo sapiens [11] = species on record: Homo sapiens; experiment: Selectivity ratio of IC50 for 20S constitutive proteasome beta 1 caspase-like activity in human Raji cell lysates to IC50 for 20S constitutive proteasome beta 2 trypsin-like activity in human Raji cells; format: cell-based
Homo sapiens [12] = species on record: Homo sapiens; experiment: Selectivity ratio of IC50 for 20S immunoproteasome beta 5 in human Raji cell lysates to IC50 for 20S constitutive proteasome beta 2 trypsin-like activity in human Raji cells; format: cell-based
Homo sapiens [13] = species on record: Homo sapiens; experiment: Selectivity ratio of IC50 for 20S constitutive proteasome beta 5 chymotrypsin-like activity in human Raji cell lysates to IC50 for 20S constitutive proteasome beta 2 trypsin-like activity in human Raji cells; format: cell-based
[14] = target: T6, Proteasome subunit beta type-7 (Homo sapiens, UniProt Q99436); experiment: Inhibition of 20S constitutive proteasome beta 2 trypsin-like activity in human RPMI8226 cell lysates after 1 hr by coomassie brilliant blue staining-based fluorescence assay; format: subcellular, Lysate
T6 sequence (Q99436 whole entry): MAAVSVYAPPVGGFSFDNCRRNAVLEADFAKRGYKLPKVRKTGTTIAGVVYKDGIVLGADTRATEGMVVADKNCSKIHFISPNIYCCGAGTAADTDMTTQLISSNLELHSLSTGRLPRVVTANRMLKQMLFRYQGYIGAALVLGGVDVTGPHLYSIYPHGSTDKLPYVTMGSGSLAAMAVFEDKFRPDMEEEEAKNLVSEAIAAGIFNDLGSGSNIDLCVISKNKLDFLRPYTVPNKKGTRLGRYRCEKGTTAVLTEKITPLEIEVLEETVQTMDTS

[15] = target: T1, Proteasome subunit beta type-10; experiment: Inhibition of 20S immunoproteasome beta 2 in human RPMI8226 cell lysates after 1 hr by coomassie brilliant blue staining-based fluorescence assay; format: subcellular, Lysate
[16] = target: T3, Proteasome subunit beta type-8; experiment: Inhibition of 20S immunoproteasome beta 5 in human RPMI8226 cell lysates after 1 hr by coomassie brilliant blue staining-based fluorescence assay; format: subcellular, Lysate
In short: (§1)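 Living RPMI-8226 cells were grown in RPMI-1640 with 10% FCS. Cells at (5–8)×10⁵ cells/mL were exposed to inhibitor for 1 h at 37 °C, washed in PBS and lysed on ice for 1 h in digitonin/ATP buffer. Residual activity was read by cocktail-ABP labeling, SDS-PAGE and fluorescence densitometry relative to mock, with Coomassie staining correcting for loading. IC50 came from three independent experiments.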

[17] = target: T5, Proteasome subunit beta type-9; experiment: Inhibition of 20S immunoproteasome beta 1 in human RPMI8226 cell lysates after 1 hr by coomassie brilliant blue staining-based fluorescence assay; format: subcellular, Lysate; in short: as §1

Row | SMILES | pIC50 [1] | Ratio IC50 (Homo sapiens [2]) | pIC50 [3] | pIC50 [4] | pIC50 [5] | pIC50 [6] | pIC50 [7] | pIC50 [8] | Ratio IC50 (Homo sapiens [9]) | Ratio IC50 (Homo sapiens [10]) | Ratio IC50 (Homo sapiens [11]) | Ratio IC50 (Homo sapiens [12]) | Ratio IC50 (Homo sapiens [13]) | pIC50 [14] | pIC50 [15] | pIC50 [16] | pIC50 [17]
1 | COC1CCC(C[C@H](NC(=O)c2cnc(C)s2)C(=O)N[C@@H](CC(C)C)C(=O)N[C@H](/C=C/S(C)(=O)=O)Cc2ccc(CN)cc2)CC1 (some centres undefined) | < 6.00 | > 4 | 5.51 | < 5.00 | < 4.00 | < 4.00 | < 4.00 | < 4.00 | 7 | > 220 | > 220 | > 220 | > 220 | < 5.00 | < 5.00 | < 5.00 | < 5.00
2 | CC(C)C[C@H](NC(=O)[C@H](Cc1ccccc1)N=[N+]=[N-])C(=O)N[C@@H](CO)C(=O)N[C@H](/C=C/S(C)(=O)=O)Cc1ccc(CN)cc1 | 6.28 |  | 6.64 | < 5.00 | 5.85 | 5.66 | < 4.00 | < 4.00 |  |  |  |  |  |  | < 5.00 | < 5.00 | < 5.00
3 | COc1ccc(C[C@H](NC(=O)[C@H](C)NC(=O)CN2CCOCC2)C(=O)N[C@@H](C[C@@H]2CCCC3CCCCC32)C(=O)[C@@]2(C)CO2)cc1 (some centres undefined) |  |  |  |  | < 4.00 | < 4.00 | < 4.00 | < 4.00 |  |  |  |  |  |  |  |  | 
4 | Cc1ncc(C(=O)N[C@@H](CC2CCCCC2)C(=O)N[C@@H](CC(C)C)C(=O)N[C@H](/C=C/S(C)(=O)=O)Cc2ccc(CN)cc2)s1 | 6.27 | 30 | 6.38 | < 5.00 | < 4.00 | < 4.00 | < 4.00 | < 4.00 | 6 | > 1500 | > 1500 | > 1500 | > 1500 | < 5.00 | < 5.00 | < 5.00 | < 5.00
5 | COc1ccc(C[C@H](NC(=O)[C@H](C)NC(=O)CN2CCOCC2)C(=O)N[C@@H](C[C@H]2CCCc3ccccc32)C(=O)[C@@]2(C)CO2)cc1 |  |  |  |  | < 4.00 | < 4.00 | < 4.00 | < 4.00 |  |  |  |  |  |  |  |  | 
6 | COc1ccc(C[C@H](NC(=O)[C@H](C)NC(=O)CN2CCOCC2)C(=O)N[C@@H](CC2CCCC3CCCCC32)C(=O)[C@@]2(C)CO2)cc1 (some centres undefined) |  |  |  |  | < 4.00 | < 4.00 | < 4.00 | < 4.00 |  |  |  |  |  |  |  |  | 
7 | COc1ccc(C[C@H](NC(=O)[C@H](C)NC(=O)CN2CCOCC2)C(=O)N[C@@H](C[C@@H]2CCC[C@H]3CCCC[C@H]32)C(=O)[C@@]2(C)CO2)cc1 |  |  |  |  | < 4.00 | 4.55 | 4.28 | < 4.00 |  |  |  |  |  |  |  |  | 
8 | CC(C)C[C@H](NC(=O)[C@H](Cc1ccccc1)N=[N+]=[N-])C(=O)N[C@H](C(=O)N[C@H](/C=C/S(C)(=O)=O)Cc1ccc(CN)cc1)[C@@H](C)O | 6.48 |  | 6.96 | < 5.00 | 6.12 | 5.68 | < 4.00 | < 4.00 |  |  |  |  |  |  | < 5.00 | < 5.00 | < 5.00
9 | COc1ccc(C[C@H](NC(=O)[C@H](C)NC(=O)CN2CCOCC2)C(=O)N[C@@H](C[C@@H]2CCCc3ccccc32)C(=O)[C@@]2(C)CO2)cc1 |  |  |  |  | < 4.00 | < 4.00 | < 4.00 | < 4.00 |  |  |  |  |  |  |  |  | 
